Experimental data as given in ChEMBL document CHEMBL4387713, “Galloyl Carbohydrates with Antiangiogenic Activity Mediated by Capillary Morphogenesis Gene 2 (CMG2) Protein Binding” (J Med Chem, 2019).

Tests used:
[1] = Toxicity in C57BL/6J mouse assessed as body weight loss at 10 mg/kg, ip; format: organism-based; settings: in vivo
Summary of the method: (§1)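 C57BL/6J mice given 80 ng bFGF slow-release pellets in the cornea about 1.0 mm from the temporal limbus. Compound diluted 5:1 in saline, 10 mg/kg/day ip. Vehicle is DMSO/NMP/Tween/Cremophor in saline. Vessel area compared with vehicle by t-test (vehicle n = 9, treated n = 10). Body weight followed against vehicle-treated mice.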

[2] = tested on: Mus musculus; assay: Inhibition of basic fibroblast growth factor-induced corneal angiogenesis in C57BL/6J mouse assessed as decrease in vessel area at 10 mg/kg administered intraperitoneally measured on 6th postoperative day relative to control; format: functional; settings: ip; summary of the method: as §1
[3] = tested on: EA.hy 926; assay: Antimigratory activity in human EAhy926 cells measured at 10 mins interval for 12 hrs by time-lapse transmitted light microscopy
[4] = biological target: Anthrax toxin receptor 2 (Homo sapiens, UniProt P58335, C178A/R40C); assay: Inhibition of AF488-labelled PA binding to AF546- labelled GST-tagged CMG2 R40C/C178A double mutant (unknown origin) expressed in Escherichia coli BL21 DE3 measured after 4 hrs by FRET assay
Sequence of Anthrax toxin receptor 2 (P58335 whole entry, looked up, stated change not applied): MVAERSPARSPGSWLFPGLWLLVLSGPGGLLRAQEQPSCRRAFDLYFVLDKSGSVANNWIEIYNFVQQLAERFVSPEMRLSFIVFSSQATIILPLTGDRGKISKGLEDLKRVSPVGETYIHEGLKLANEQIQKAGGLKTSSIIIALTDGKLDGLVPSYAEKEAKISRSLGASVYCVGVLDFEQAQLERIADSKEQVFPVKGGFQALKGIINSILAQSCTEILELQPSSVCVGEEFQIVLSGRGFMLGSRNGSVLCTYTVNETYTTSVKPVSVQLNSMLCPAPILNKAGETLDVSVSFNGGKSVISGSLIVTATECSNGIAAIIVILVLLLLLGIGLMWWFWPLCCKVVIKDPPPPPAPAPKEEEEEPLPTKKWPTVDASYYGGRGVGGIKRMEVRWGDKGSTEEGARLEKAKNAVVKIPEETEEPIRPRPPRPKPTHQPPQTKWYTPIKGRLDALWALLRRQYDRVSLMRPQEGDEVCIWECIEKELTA

O=C(OC[C@H]1O[C@@H](OC(=O)c2cc(O)c(O)c(O)c2)[C@@H](OC(=O)c2cc(O)c(O)c(O)c2)[C@@H](OC(=O)c2cc(O)c(O)c(O)c2)[C@@H]1OC(=O)c1cc(O)c(O)c(O)c1)c1cc(O)c(O)c(O)c1
Activity [1]: Non-Toxic | inhibition in vivo at 10 mg/kg [2]: 20% | IC50 [3]: 365 to 400 nM | IC50 [4]: 58 nM

O=C(OC[C@H]1O[C@H](OC(=O)c2cc(O)c(O)c(O)c2)[C@@H](OC(=O)c2cc(O)c(O)c(O)c2)[C@@H](OC(=O)c2cc(O)c(O)c(O)c2)[C@@H]1OC(=O)c1cc(O)c(O)c(O)c1)c1cc(O)c(O)c(O)c1
IC50 [4]: 100 nM

O=C(O[C@@H]1OC[C@@H](OC(=O)c2cc(O)c(O)c(O)c2)[C@@H](OC(=O)c2cc(O)c(O)c(O)c2)[C@H]1OC(=O)c1cc(O)c(O)c(O)c1)c1cc(O)c(O)c(O)c1
IC50 [4]: > 10000 nM

O=C(OC[C@H]1O[C@H](O[C@H]2O[C@H](COC(=O)c3ccc(O)c(O)c3O)[C@@H](OC(=O)c3ccc(O)c(O)c3O)[C@H](OC(=O)c3ccc(O)c(O)c3O)[C@H]2OC(=O)c2ccc(O)c(O)c2O)[C@@H](OC(=O)c2ccc(O)c(O)c2O)[C@@H](OC(=O)c2ccc(O)c(O)c2O)[C@@H]1OC(=O)c1ccc(O)c(O)c1O)c1ccc(O)c(O)c1O
IC50 [4]: > 10000 nM

O=C(OC[C@H]1O[C@H](O[C@H]2[C@H](OC(=O)c3ccc(O)c(O)c3O)[C@@H](OC(=O)c3ccc(O)c(O)c3O)[C@H](OC(=O)c3ccc(O)c(O)c3O)O[C@@H]2COC(=O)c2ccc(O)c(O)c2O)[C@H](OC(=O)c2ccc(O)c(O)c2O)[C@@H](OC(=O)c2ccc(O)c(O)c2O)[C@@H]1OC(=O)c1ccc(O)c(O)c1O)c1ccc(O)c(O)c1O
IC50 [4]: 1160 nM

O=C(OC[C@H]1O[C@H](OC(=O)c2ccc(O)c(O)c2O)[C@@H](OC(=O)c2ccc(O)c(O)c2O)[C@@H](OC(=O)c2ccc(O)c(O)c2O)[C@@H]1OC(=O)c1ccc(O)c(O)c1O)c1ccc(O)c(O)c1O
IC50 [4]: > 10000 nM

O=C(OC[C@H]1O[C@H](O[C@H]2O[C@H](COC(=O)c3cc(O)c(O)c(O)c3)[C@@H](OC(=O)c3cc(O)c(O)c(O)c3)[C@H](OC(=O)c3cc(O)c(O)c(O)c3)[C@H]2OC(=O)c2cc(O)c(O)c(O)c2)[C@@H](OC(=O)c2cc(O)c(O)c(O)c2)[C@@H](OC(=O)c2cc(O)c(O)c(O)c2)[C@@H]1OC(=O)c1cc(O)c(O)c(O)c1)c1cc(O)c(O)c(O)c1
IC50 [4]: > 10000 nM

O=C(OC[C@H]1OC(O)[C@H](OC(=O)c2cc(O)c(O)c(O)c2)[C@@H](OC(=O)c2cc(O)c(O)c(O)c2)[C@H]1OC(=O)c1cc(O)c(O)c(O)c1)c1cc(O)c(O)c(O)c1 (stereo partly drawn)
IC50 [4]: 167 nM

O=C(OC[C@H]1OC(OC(=O)c2ccc(O)c(O)c2O)[C@H](OC(=O)c2ccc(O)c(O)c2O)[C@@H](OC(=O)c2ccc(O)c(O)c2O)[C@@H]1OC(=O)c1ccc(O)c(O)c1O)c1ccc(O)c(O)c1O (stereo partly drawn)
IC50 [4]: 3420 nM

O=C(OC[C@H]1O[C@H](O[C@H]2[C@H](OC(=O)c3cc(O)c(O)c(O)c3)[C@@H](OC(=O)c3cc(O)c(O)c(O)c3)[C@H](OC(=O)c3cc(O)c(O)c(O)c3)O[C@@H]2COC(=O)c2cc(O)c(O)c(O)c2)[C@H](OC(=O)c2cc(O)c(O)c(O)c2)[C@@H](OC(=O)c2cc(O)c(O)c(O)c2)[C@@H]1OC(=O)c1cc(O)c(O)c(O)c1)c1cc(O)c(O)c(O)c1
IC50 [4]: > 10000 nM

O=C(O[C@H]1OC[C@@H](OC(=O)c2ccc(O)c(O)c2O)[C@@H](OC(=O)c2ccc(O)c(O)c2O)[C@H]1OC(=O)c1ccc(O)c(O)c1O)c1ccc(O)c(O)c1O
IC50 [4]: > 10000 nM

O=C(OC[C@H]1O[C@@H](OC(=O)c2ccc(O)c(O)c2O)[C@@H](OC(=O)c2ccc(O)c(O)c2O)[C@@H](OC(=O)c2ccc(O)c(O)c2O)[C@@H]1OC(=O)c1ccc(O)c(O)c1O)c1ccc(O)c(O)c1O
IC50 [4]: 132 nM

O=C(O[C@@H]1OC[C@@H](OC(=O)c2ccc(O)c(O)c2O)[C@@H](OC(=O)c2ccc(O)c(O)c2O)[C@H]1OC(=O)c1ccc(O)c(O)c1O)c1ccc(O)c(O)c1O
IC50 [4]: > 10000 nM

O=C(OCC(OC(=O)c1ccc(O)c(O)c1O)[C@@H]1O[C@H](OC(=O)c2ccc(O)c(O)c2O)[C@H](OC(=O)c2ccc(O)c(O)c2O)[C@H]1OC(=O)c1ccc(O)c(O)c1O)c1ccc(O)c(O)c1O (single isomer, unassigned)
IC50 [4]: > 10000 nM

O=C(OC[C@H]1O[C@@H](OC(=O)c2cc(O)c(O)c(O)c2)[C@H](OC(=O)c2cc(O)c(O)c(O)c2)[C@@H](OC(=O)c2cc(O)c(O)c(O)c2)[C@@H]1OC(=O)c1cc(O)c(O)c(O)c1)c1cc(O)c(O)c(O)c1 [PENTAGALLOYL GLUCOSE]
IC50 [4]: 607 nM
